Experimental data: PubChem BioAssay AID623921 (The Scripps Research Institute Molecular Screening Center, 2012)
“And” between values parts separate entries of the source, which are not always exact repeats. Equal values may be shown once. The source made the active and inactive calls.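 How the source made its calls: active means remaining nuclease activity at or below 52% of the solvent-only control; inactive means the rest.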

target: RecBCD enzyme subunit RecC (Escherichia coli (strain K12)) + RecBCD enzyme subunit RecB (Escherichia coli (strain K12)) (UniProt P07648+P08394); assay: purified RecBCD nuclease inhibitors, late-stage follow-up, counter-screen for AddAB inhibitor project, biochemical, radioactivity readout, 100 µM single dose (AID 623921); conditions: [3H] dsDNA nuclease, TCA-soluble radioactivity, at 100 µM, hits give low values
How it was run: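 System: purified E. coli RecBCD helicase-nuclease enzyme; Input: RecBCD enzyme at 4.5 nM; Compound: single nominal 100 µM compound dose, 5% DMSO final; Incubation: enzyme-compound mix on ice, 20 min reaction at 37 °C; Detection: scintillation counting of acid-soluble tritium after TCA precipitation; Evaluation: nuclease activity % versus DMSO reactions; Replication: triplicate.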

Chain of RecBCD enzyme subunit RecC (Escherichia coli (strain K12)) + RecBCD enzyme subunit RecB (Escherichia coli (strain K12)) (P07648 whole entry, looked up): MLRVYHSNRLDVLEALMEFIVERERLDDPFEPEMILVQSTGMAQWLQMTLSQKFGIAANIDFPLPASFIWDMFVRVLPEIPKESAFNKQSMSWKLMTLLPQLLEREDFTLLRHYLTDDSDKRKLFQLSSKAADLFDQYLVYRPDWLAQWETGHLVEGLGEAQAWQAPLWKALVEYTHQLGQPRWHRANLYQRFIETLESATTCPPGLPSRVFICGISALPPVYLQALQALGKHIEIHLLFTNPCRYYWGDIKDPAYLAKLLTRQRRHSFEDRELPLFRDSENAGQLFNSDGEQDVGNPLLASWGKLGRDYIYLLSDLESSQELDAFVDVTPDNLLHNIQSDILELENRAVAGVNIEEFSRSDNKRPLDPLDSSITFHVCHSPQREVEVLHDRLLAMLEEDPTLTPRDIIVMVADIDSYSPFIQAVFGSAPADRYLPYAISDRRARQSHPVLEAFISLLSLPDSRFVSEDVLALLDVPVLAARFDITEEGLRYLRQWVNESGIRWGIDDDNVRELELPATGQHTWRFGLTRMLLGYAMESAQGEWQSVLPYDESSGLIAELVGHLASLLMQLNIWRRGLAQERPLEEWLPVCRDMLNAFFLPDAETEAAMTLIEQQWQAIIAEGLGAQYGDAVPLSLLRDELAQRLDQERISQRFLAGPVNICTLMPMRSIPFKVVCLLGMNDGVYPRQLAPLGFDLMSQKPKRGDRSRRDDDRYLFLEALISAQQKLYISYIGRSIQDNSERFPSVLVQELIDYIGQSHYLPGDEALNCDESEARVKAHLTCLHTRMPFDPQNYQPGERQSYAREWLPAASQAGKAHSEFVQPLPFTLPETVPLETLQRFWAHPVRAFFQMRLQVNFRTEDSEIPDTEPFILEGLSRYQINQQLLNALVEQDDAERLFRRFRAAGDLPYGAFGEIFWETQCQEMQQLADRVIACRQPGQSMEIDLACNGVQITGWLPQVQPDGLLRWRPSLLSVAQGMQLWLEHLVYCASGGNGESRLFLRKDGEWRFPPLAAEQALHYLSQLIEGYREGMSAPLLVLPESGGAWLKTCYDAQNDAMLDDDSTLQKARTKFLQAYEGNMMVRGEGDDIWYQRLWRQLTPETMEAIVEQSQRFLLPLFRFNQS
Chain of RecBCD enzyme subunit RecC (Escherichia coli (strain K12)) + RecBCD enzyme subunit RecB (Escherichia coli (strain K12)) (P08394 whole entry, looked up): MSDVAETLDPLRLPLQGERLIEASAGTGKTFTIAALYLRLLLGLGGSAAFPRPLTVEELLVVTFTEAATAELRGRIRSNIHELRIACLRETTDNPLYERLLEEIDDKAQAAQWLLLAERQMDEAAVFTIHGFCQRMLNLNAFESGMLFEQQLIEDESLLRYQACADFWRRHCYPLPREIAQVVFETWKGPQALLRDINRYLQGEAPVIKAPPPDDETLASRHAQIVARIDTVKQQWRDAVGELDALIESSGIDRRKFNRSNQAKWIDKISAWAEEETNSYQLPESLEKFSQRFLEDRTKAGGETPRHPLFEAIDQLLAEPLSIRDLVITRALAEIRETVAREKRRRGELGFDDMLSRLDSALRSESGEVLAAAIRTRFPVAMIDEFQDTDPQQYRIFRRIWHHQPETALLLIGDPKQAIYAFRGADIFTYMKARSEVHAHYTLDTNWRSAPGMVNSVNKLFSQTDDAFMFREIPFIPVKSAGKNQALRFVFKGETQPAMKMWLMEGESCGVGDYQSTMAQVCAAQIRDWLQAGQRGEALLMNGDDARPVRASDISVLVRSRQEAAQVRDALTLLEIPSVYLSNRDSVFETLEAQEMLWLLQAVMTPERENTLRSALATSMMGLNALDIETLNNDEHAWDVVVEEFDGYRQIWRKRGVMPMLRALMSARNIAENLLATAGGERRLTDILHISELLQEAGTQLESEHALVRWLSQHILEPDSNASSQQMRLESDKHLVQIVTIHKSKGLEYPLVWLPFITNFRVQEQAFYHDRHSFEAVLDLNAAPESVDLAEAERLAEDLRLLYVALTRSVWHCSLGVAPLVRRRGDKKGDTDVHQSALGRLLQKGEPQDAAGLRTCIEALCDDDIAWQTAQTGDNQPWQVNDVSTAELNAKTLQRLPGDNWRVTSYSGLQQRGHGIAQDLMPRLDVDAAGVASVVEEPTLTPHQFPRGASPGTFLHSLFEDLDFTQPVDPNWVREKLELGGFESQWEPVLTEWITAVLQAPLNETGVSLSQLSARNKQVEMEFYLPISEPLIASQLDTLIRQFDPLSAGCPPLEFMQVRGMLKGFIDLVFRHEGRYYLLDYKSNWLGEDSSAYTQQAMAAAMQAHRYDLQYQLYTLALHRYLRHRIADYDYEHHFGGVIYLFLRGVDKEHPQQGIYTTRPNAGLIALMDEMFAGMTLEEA

| Compound | remaining enzyme activity |
| --- | --- |
| N#Cc1c(NC(=O)c2ccccc2C(=O)O)sc2c1CCCC2 | 110% (inactive) |
| CCn1cc(C(=O)O)c(=O)c2cnc(N3CCN(C(=O)Nc4ccccc4)CC3)nc21 | 83% (inactive) |
| CCn1cc(C(=O)O)c(=O)c2cnc(N3CCN(C(=S)NC(=O)c4cccnc4)CC3)nc21 | 40% |
| CCn1cc(C(=O)O)c(=O)c2cnc(N3CCN(C(=S)Nc4ccccc4OC)CC3)nc21 | 26% |
| N#Cc1c(NC(=O)c2cnccn2)sc2c1CCCCCC2 | 71% (inactive) |
| N#Cc1c(NC(=O)c2ccco2)sc2c1CCC2 | 41% |
| CCn1cc(C(=O)O)c(=O)c2cnc(N3CCN(C(=S)NC(=O)c4cccc(C)c4)CC3)nc21 | 11% |
| N#Cc1c(NC(=O)c2ccc([N+](=O)[O-])o2)sc2c1CCCC2 | 110% (inactive) |
| CCn1cc(C(=O)O)c(=O)c2cnc(N3CCN(C(=S)NC(=O)c4ccccc4Cl)CC3)nc21 | 58% (inactive) |
| COC(=O)c1c(-c2ccccc2)csc1NC(=O)c1cnccn1 | 28% |
| CCn1cc(C(=O)O)c(=O)c2cnc(N3CCN(C(=S)NC(=O)c4ccco4)CC3)nc21 | 84% (inactive) |
| CSc1ncc(Cl)c(C(=O)Nc2sc3c(c2C(=O)NC2CCS(=O)(=O)C2)CCC(C)C3)n1 (stereo not drawn) | 76% (inactive) |
| Cc1ccc(C(=O)Nc2sc3c(c2C#N)CCC3)o1 | 84% (inactive) |
| CCC(C)(C)C1CCc2c(sc(NC(=O)c3cnccn3)c2C#N)C1 (stereo not drawn) | 85% (inactive) |
| CCn1cc(C(=O)O)c(=O)c2cnc(N3CCN(C(=S)NC)CC3)nc21 | 35% |
| CCn1cc(C(=O)O)c(=O)c2cnc(N3CCN(C(=S)Nc4ccccc4)CC3)nc21 | 23% |
| CCn1cc(C(=O)O)c(=O)c2cnc(N3CCNCC3)nc21 | 110% (inactive) |
| CCn1cc(C(=O)O)c(=O)c2cc(F)c(N3CCN(C(=S)Nc4cccc(C(F)(F)F)c4)CC3)cc21 | 12% |
| CC1CCc2c(sc(NC(=O)c3ccc([N+](=O)[O-])o3)c2N)C1 (stereo not drawn) | 110% (inactive) |
| CCn1cc(C(=O)O)c(=O)c2cnc(N3CCN(C(=S)Nc4ccccc4Cl)CC3)nc21 | 28% |
| N#Cc1c(NC(=O)c2cccc(F)c2)sc2c1CCCC2 | 110% (inactive) |
| Cc1ccc(C(=O)Nc2sc3c(c2C#N)CCCCC3)o1 | 106% (inactive) |
| N#Cc1c(NC(=O)c2cc(-c3ccccc3)on2)sc2c1CCCC2 | 34% |
| Nc1c(NC(=O)c2ccc([N+](=O)[O-])o2)sc2c1CCCC2 | 98% (inactive) |
| Cn1nccc1C(=O)Nc1sc2c(c1C#N)CCCC2 | 71% (inactive) |
| CCn1cc(C(=O)O)c(=O)c2cc(F)c(N3CCN(C(=S)Nc4ccccc4C(F)(F)F)CC3)cc21 | 45% |
| CCn1cc(C(=O)O)c(=O)c2cnc(N3CCN(C(=S)Nc4ccc5c(c4)OCO5)CC3)nc21 | 4% |

| Compound | remaining enzyme activity |
| --- | --- |
| N#Cc1c(NC(=O)c2ccccc2)sc2c1CCC2 | 94% (inactive) |
| CCn1cc(C(=O)O)c(=O)c2cnc(N3CCN(C(=S)NCc4ccccc4)CC3)nc21 | 7% |
| CC1CCc2c(sc(NC(=O)c3ccc([N+](=O)[O-])o3)c2C#N)C1 (stereo not drawn) | 110% (inactive) |
| CCn1cc(C(=O)O)c(=O)c2cnc(N3CCN(C(=S)Nc4ccccc4C)CC3)nc21 | 40% |
| CSc1ncc(Cl)c(C(=O)Nc2sc3c(c2C#N)CCC(C)C3)n1 (stereo not drawn) | 88% (inactive) |
| CCn1cc(C(=O)O)c(=O)c2cnc(N3CCN(C(=S)Nc4ccccc4C(F)(F)F)CC3)nc21 | 30% |
| CCn1cc(C(=O)O)c(=O)c2cnc(N3CCN(C(=S)Nc4ccc(Cl)cc4)CC3)nc21 | -1% |
| NC(=O)c1c(NC(=O)c2cnccn2)sc2c1CCCC2 | 85% (inactive) |
| CCn1cc(C(=O)O)c(=O)c2cnc(N3CCN(C(=S)Nc4ccc(F)cc4)CC3)nc21 | 19% |
| CCn1cc(C(=O)O)c(=O)c2cnc(N3CCN(C(=S)Nc4ccccc4F)CC3)nc21 | 31% |
| Cc1sc(NC(=O)c2ccc(Br)o2)c(C#N)c1C | 51% |
| C=CCNC(=S)N1CCN(c2ncc3c(=O)c(C(=O)O)cn(CC)c3n2)CC1 | 63% (inactive) |
| CC1(C)Cc2c(sc(NC(=O)c3ccco3)c2C#N)CO1 | 90% (inactive) |
| CNC(=O)c1c(NC(=O)c2nc(SCc3ccccc3)ncc2Cl)sc2c1CCCC2 | 26% |
| Cc1sc(NC(=O)c2cnccn2)c(C(=O)OC(C)C)c1-c1ccccc1 | 44% |
| CCn1cc(C(=O)O)c(=O)c2cnc(N3CCN(C(=S)Nc4cccc(C(F)(F)F)c4)CC3)nc21 | -2% |
| CCn1cc(C(=O)O)c(=O)c2cnc(N3CCN(C(=S)NC4CC5CCC4C5)CC3)nc21 (stereo not drawn) | 1% |
| CCn1cc(C(=O)O)c(=O)c2cnc(N3CCN(C(=S)NC(C)c4ccccc4)CC3)nc21 (stereo not drawn) | 1% |
| CCn1cc(C(=O)O)c(=O)c2cnc(N3CCN(C(=S)Nc4ccc5c(c4)OCCO5)CC3)nc21 | 34% |
| COC(=O)c1c(NC(=O)c2cnccn2)sc2c1CCCC2 | 78% (inactive) |
| CC1CCc2c(sc(NC(=O)c3cccs3)c2C#N)C1 (stereo not drawn) | 89% (inactive) |
| CC1CCc2c(sc(NC(=O)c3cnccn3)c2C#N)C1 (stereo not drawn) | 83% (inactive) |
| N#Cc1c(NC(=O)c2ccc(-c3ccccc3[N+](=O)[O-])o2)sc2c1CCCC2 | 120% (inactive) |
| N#Cc1c(NC(=O)c2cnccn2)sc2c1CCCC2 | 21% and 30% |
| COC(=O)c1c(-c2cccc(C)c2)csc1NC(=O)c1cnccn1 | 88% (inactive) |
| N#Cc1c(NC(=O)C2CC=CCC2C(=O)O)sc2c1CCC2 (stereo not drawn) | 77% (inactive) |
